Measurements as given in ChEMBL document CHEMBL2311437, “Synthesis, molecular docking and evaluation of thiazolyl-pyrazoline derivatives containing benzodioxole as potential anticancer agents” (Bioorg Med Chem, 2013).

Columns and labels:
[1] = Antiproliferative activity against mouse B16/F10 cells after 48 hrs by MTT assay; assay type: functional, cell-based; settings: B16-F10, 48 h
How it was run: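 Cells seeded 7×10^3/well, grown 24 h, then exposed 48 h to compounds at final 0.1–100 µg/mL. MTT (5 mg/mL in PBS) added for 4 h, then 10% SDS in 0.01 N HCl, 18 h at 37 °C. Absorbance read at 570 nm. Survival given as % of untreated cells. IC50 taken from replicates of 6 wells over at least three independent experiments.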

MCF7 [2] = test: Antiproliferative activity against human MCF7 cells after 48 hrs by MTT assay; assay type: functional, cell-based; settings: MCF7, 48 h
B16-F10 = test: Induction of apoptosis in mouse B16/F10 cells assessed as increase in cleaved caspase 3 levels after 24 hrs by Western blotting method; assay type: functional, cell-based
How it was run: (§1)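 Cells treated 24 h, harvested and lysed in Tris pH 7.5/NaCl/NP-40 buffer with phosphatase and protease inhibitors. Protein quantified by BCA. Separation by 10% SDS–PAGE, transfer to PVDF, blocking in 5% milk 2 h at RT. Probed overnight at 4 °C with anti-HER-2 or anti-cleaved caspase 3, then HRP secondary antibody.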

MCF7 [3] = test: Induction of apoptosis in human MCF7 cells assessed as increase in cleaved caspase 3 levels after 24 hrs by Western blotting method; assay type: functional, cell-based; how it was run: as §1
[4] = molecular target: Receptor tyrosine-protein kinase erbB-2 (Mus musculus) (UniProt P70424); test: Inhibition of HER2 in mouse B16/F10 cells assessed as down regulation of HEr2 protein levels after 24 hrs by Western blotting method; assay type: cell-based; how it was run: as §1
[5] = molecular target: Receptor tyrosine-protein kinase erbB-2 (Homo sapiens, UniProt P04626); test: Inhibition of human HER2 cytoplasmic domain (amino acids 676 to 1245) expressed in Sf9 cells by DELFIA time resolved fluorometry
How it was run: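 His6-tagged HER-2 was expressed in Sf-9 cells (3-day infection) and Ni-NTA purified at 4 °C. Assay measures autophosphorylation. Compound in 25 mM HEPES pH 7.4 (DMSO <0.1%) preincubated 10 min at RT with 12.5 ng enzyme. Then buffer (MnCl2, Na3VO4, DTT) and 0.1 mM ATP-50 mM MgCl2 (stock mix) added for 1 h. Readout: europium anti-phosphotyrosine, 1 h, ex 340/em 615 nm. IC50 from eight-concentration inhibition curves.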

Sequence of Receptor tyrosine-protein kinase erbB-2 (P04626 whole entry, the tested form may be a part): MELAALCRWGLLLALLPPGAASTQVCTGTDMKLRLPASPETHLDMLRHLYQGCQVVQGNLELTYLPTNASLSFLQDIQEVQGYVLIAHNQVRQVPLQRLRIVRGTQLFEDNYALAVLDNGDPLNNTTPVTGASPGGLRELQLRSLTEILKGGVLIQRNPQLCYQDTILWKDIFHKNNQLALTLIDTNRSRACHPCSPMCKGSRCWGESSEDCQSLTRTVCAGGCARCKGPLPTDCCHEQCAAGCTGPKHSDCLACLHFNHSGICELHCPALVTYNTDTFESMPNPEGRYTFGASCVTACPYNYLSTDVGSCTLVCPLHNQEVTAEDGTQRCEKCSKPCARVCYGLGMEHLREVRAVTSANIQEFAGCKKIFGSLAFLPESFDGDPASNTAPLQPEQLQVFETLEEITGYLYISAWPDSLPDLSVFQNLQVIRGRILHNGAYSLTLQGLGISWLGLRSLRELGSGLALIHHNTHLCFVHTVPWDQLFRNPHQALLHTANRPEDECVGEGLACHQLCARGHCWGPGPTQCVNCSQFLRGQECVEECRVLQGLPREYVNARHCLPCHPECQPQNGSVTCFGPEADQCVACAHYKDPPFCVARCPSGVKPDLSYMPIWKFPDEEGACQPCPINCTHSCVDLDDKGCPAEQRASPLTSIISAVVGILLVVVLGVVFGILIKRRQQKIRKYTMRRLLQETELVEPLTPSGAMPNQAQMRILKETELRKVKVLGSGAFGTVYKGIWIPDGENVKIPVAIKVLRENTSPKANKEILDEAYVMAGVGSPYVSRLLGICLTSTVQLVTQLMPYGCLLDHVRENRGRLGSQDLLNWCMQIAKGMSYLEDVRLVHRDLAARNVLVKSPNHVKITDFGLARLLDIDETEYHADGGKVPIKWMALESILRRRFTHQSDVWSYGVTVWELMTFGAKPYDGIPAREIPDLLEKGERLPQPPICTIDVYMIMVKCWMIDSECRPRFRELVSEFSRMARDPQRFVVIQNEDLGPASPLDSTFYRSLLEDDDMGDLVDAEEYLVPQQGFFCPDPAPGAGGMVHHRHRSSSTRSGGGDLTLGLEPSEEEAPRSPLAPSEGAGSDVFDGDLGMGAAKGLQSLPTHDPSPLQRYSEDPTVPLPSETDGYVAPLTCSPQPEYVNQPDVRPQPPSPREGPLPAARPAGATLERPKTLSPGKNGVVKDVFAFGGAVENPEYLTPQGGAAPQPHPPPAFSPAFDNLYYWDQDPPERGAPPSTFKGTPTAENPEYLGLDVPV
Sequence of Receptor tyrosine-protein kinase erbB-2 (Mus musculus) (P70424 whole entry, the tested form may be a part): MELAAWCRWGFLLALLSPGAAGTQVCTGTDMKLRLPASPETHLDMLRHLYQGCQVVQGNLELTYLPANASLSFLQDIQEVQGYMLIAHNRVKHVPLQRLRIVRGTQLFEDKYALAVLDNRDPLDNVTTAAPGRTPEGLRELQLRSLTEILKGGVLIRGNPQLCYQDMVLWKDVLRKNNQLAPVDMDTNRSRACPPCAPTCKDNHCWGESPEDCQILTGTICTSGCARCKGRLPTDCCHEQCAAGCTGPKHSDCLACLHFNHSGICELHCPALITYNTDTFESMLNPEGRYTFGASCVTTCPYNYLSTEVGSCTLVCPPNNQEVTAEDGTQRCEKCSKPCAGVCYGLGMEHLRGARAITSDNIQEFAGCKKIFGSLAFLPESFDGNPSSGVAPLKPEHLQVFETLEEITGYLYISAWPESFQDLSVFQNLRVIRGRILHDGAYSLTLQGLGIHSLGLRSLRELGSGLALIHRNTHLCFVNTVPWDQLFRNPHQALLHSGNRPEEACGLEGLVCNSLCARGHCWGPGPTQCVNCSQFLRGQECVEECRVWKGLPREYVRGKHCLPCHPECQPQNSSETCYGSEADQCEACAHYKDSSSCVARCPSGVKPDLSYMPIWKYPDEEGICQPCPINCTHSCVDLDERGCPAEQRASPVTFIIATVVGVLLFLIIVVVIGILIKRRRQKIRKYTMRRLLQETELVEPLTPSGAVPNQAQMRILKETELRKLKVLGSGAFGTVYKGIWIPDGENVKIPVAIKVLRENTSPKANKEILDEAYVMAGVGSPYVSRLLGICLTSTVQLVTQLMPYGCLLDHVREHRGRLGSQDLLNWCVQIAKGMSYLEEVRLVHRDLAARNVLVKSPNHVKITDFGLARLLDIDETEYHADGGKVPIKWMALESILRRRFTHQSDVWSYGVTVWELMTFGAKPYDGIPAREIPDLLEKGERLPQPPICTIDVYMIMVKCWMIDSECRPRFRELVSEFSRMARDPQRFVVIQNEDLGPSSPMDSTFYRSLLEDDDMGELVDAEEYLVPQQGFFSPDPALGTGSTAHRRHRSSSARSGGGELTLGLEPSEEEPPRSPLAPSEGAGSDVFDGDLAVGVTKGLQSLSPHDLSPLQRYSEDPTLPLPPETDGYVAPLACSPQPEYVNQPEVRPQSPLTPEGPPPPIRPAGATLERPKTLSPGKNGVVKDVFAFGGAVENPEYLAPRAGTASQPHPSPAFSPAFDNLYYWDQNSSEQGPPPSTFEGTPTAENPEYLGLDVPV

Row | SMILES | IC50 (MCF7 [2]) | inhibition [4] | IC50 [5] | IC50 [1] | Activity (B16-F10) | Activity (MCF7 [3])
1 | COc1ccc(-c2csc(N3N=C(c4ccc(Cl)cc4)CC3c3ccc4c(c3)OCO4)n2)cc1 (stereo not given) | 2410 nM | – | – | 2320 nM | – | –
2 | COc1ccc(C2=NN(c3nc(-c4ccc(Br)cc4)cs3)C(c3ccc4c(c3)OCCO4)C2)cc1 (stereo not given) | 2540 nM | – | – | 2520 nM | – | –
3 | C#Cc1cccc(Nc2ncnc3cc(OCCOC)c(OCCOC)cc23)c1 [ERLOTINIB] | – | – | – | 50 nM | – | –
4 | Cc1ccc(C2=NN(c3nc(-c4ccc(Br)cc4)cs3)C(c3ccc4c(c3)OCCO4)C2)cc1 (stereo not given) | 1590 nM | – | – | 1680 nM | – | –
5 | COc1ccc(C2=NN(c3nc(-c4ccc(OC)cc4)cs3)C(c3ccc4c(c3)OCCO4)C2)cc1 (stereo not given) | 2730 nM | – | – | 3010 nM | – | –
6 | COc1ccc(-c2csc(N3N=C(c4ccc(C)cc4)CC3c3ccc4c(c3)OCCO4)n2)cc1 (stereo not given) | 2680 nM | – | – | 2870 nM | – | –
7 | COc1ccc(-c2csc(N3N=C(c4ccc(Cl)cc4)CC3c3ccc4c(c3)OCCO4)n2)cc1 (stereo not given) | 3030 nM | – | – | 3120 nM | – | –
8 | Fc1ccc(C2=NN(c3nc(-c4ccc(Br)cc4)cs3)C(c3ccc4c(c3)OCO4)C2)cc1 (stereo not given) | 3430 nM | – | – | 3810 nM | – | –
9 | Clc1ccc(C2=NN(c3nc(-c4ccc(Br)cc4)cs3)C(c3ccc4c(c3)OCCO4)C2)cc1 (stereo not given) | 2230 nM | – | – | 2150 nM | – | –
10 | COc1ccc(C2=NN(c3nc(-c4ccc(Br)cc4)cs3)C(c3ccc4c(c3)OCO4)C2)cc1 (stereo not given) | 2470 nM | – | – | 2540 nM | – | –
11 | COc1ccc(-c2csc(N3N=C(c4ccc(F)cc4)CC3c3ccc4c(c3)OCCO4)n2)cc1 (stereo not given) | 4530 nM | – | – | 4430 nM | – | –
12 | Cc1ccc(C2=NN(c3nc(-c4ccc(Br)cc4)cs3)C(c3ccc4c(c3)OCO4)C2)cc1 (stereo not given) | 1410 nM | – | 2230 nM | 1390 nM | – | –
13 | COc1ccc(-c2csc(N3N=C(c4ccc(Br)cc4)CC3c3ccc4c(c3)OCO4)n2)cc1 (stereo not given) | 270 nM | – | 850 nM | 320 nM | – | –
14 | COc1ccc(-c2csc(N3N=C(c4ccc(F)cc4)CC3c3ccc4c(c3)OCO4)n2)cc1 (stereo not given) | 3650 nM | – | – | 3980 nM | – | –

Continued by falling IC50 (MCF7 [2]), values first:

Row | IC50 (MCF7 [2]) | inhibition [4] | IC50 [5] | SMILES | IC50 [1] | Activity (B16-F10) | Activity (MCF7 [3])
15 | 4200 nM | – | – | Fc1ccc(C2=NN(c3nc(-c4ccc(Br)cc4)cs3)C(c3ccc4c(c3)OCCO4)C2)cc1 (stereo not given) | 4110 nM | – | –
16 | 2730 nM | – | – | COc1ccc(C2=NN(c3nc(-c4ccc(OC)cc4)cs3)C(c3ccc4c(c3)OCO4)C2)cc1 (stereo not given) | 2670 nM | – | –
17 | 1720 nM | – | 2380 nM | Clc1ccc(C2=NN(c3nc(-c4ccc(Br)cc4)cs3)C(c3ccc4c(c3)OCO4)C2)cc1 (stereo not given) | 1510 nM | – | –
18 | 1430 nM | – | – | COc1ccc(-c2csc(N3N=C(c4ccc(C)cc4)CC3c3ccc4c(c3)OCO4)n2)cc1 (stereo not given) | 1520 nM | – | –
19 | 870 nM | – | 1320 nM | COc1ccc(-c2csc(N3N=C(c4ccc(Br)cc4)CC3c3ccc4c(c3)OCCO4)n2)cc1 (stereo not given) | 1120 nM | – | –
20 | 320 nM | – | 460 nM | Brc1ccc(C2=NN(c3nc(-c4ccc(Br)cc4)cs3)C(c3ccc4c(c3)OCCO4)C2)cc1 (stereo not given) | 430 nM | – | –
21 | 90 nM | Dose-dependent effect | 180 nM | Brc1ccc(C2=NN(c3nc(-c4ccc(Br)cc4)cs3)C(c3ccc4c(c3)OCO4)C2)cc1 (stereo not given) | 120 nM | Dose-dependent effect | Dose-dependent effect
